ChEMBL document CHEMBL2169813, “Cell death triggered by synthetic flavonoids in human leukemia cells is amplified by the inhibition of extracellular signal-regulated kinase signaling” (Eur J Med Chem, 2012)
pIC50: −log10 of the molar value. The source made the active and inactive calls. The rule behind the calls is not given here.

Columns and labels:
[1] = system: HL-60; assay: Induction of cytochrome-c release in human HL60 cells at 30 uM incubated for 24 hrs by immunoblotting method; type: functional, cell-based
Summary of the method: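 HL-60 cells treated 24 h with 30 µM compound. Cytosolic extracts immunoblotted for cytochrome c released from mitochondria. β-Actin used as loading control.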

[2] = system: HL-60; assay: Induction of cyclin D1 protein expression in human HL60 cells at 30 uM incubated for 24 hrs by Western blotting method; type: functional, cell-based
Summary of the method: (§1)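 HL-60 cells (1 × 10⁶/mL) exposed to compound, harvested at 24 h. Lysed in Tris-HCl pH 7.4/Triton X-100 buffer with phosphatase and protease inhibitors, 15 min at 4 °C. Equal protein run on SDS-PAGE (7.5% PARP, 12.5% caspases) and immunoblotted on PVDF. β-Actin used as loading control.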

[3] = system: HL-60; assay: Cell cycle arrest in human HL60 cells assessed as accumulation at subG1 phase at 30 uM incubated for 24 hrs by flow cytometry (reference value: 2.3 +/- 0.5%); type: functional
[4] = system: HL-60; assay: Induction of procaspase-3 processing in human HL60 cells at 30 uM incubated for 24 hrs by immunoblotting method; type: functional, cell-based; summary of the method: as §1
[5] = target: T1, MAP kinase p38 (Homo sapiens) (UniProt O15264+Q15759+Q16539+P53778); assay: Induction of p38MAPK phosphorylation in human HL60 cells after 4 hrs by Western blotting; type: cell-based; details: HL-60
Summary of the method: (§2)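 HL-60 cells (1 × 10⁶/mL) treated with compound (10–30 µM) for various times. Where used, PD98059 (10 µM) was added 1 h beforehand. Lysates run on 10% SDS-PAGE and immunoblotted for phosphorylated ERK 1/2, JNK/SAPK or p38MAPK. Blots stripped and reprobed for the total kinase as loading control.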

[6] = system: HL-60; assay: Cytotoxicity against human HL60 cells at 100 uM after 72 hrs by MTT assay
[7] = Cytotoxicity against human proliferating PBMCs assessed as cell viability after 48 hrs at 30 uM by MTT assay; type: cell-based, PBMC; details: read-out: Activity
Summary of the method: (§3)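 HL-60 cells, quiescent (fresh) PBMC and phytohemagglutinin-activated healthy human PBMC cultured 48 h over a concentration range of compound. Proliferation measured. Means ± SE of two independent experiments, each in triplicate.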

[8] = target: T2, c-Jun N-terminal kinase, JNK (Homo sapiens) (UniProt P45983+P53779+P45984); assay: Induction of JNK/SAPK phosphorylation in human HL60 cells after 30 mins by Western blotting; type: cell-based; details: HL-60; summary of the method: as §2
[9] = system: HL-60; assay: Cell cycle arrest in human HL60 cells assessed as accumulation at G2/M phase at 10 uM incubated for 24 hrs by flow cytometry (reference value: 33.2 +/- 2.1%); type: functional
[10] = system: HL-60; assay: Induction of caspase activation in human HL60 cells assessed as increase in PARP cleavage at 30 uM incubated for 24 hrs by immunoblotting method; type: functional, cell-based; summary of the method: as §1
[11] = system: HL-60; assay: Cell cycle arrest in human HL60 cells assessed as accumulation at G2/M phase at 30 uM incubated for 24 hrs by flow cytometry (reference value: 33.2 +/- 2.1%); type: functional
[12] = system: HL-60; assay: Increase in apoptosis in human HL60 cells assessed as hypodiploid cells level incubated for 24 hrs in presence of 10 uM MEK1/2 inhibitor PD98059 by flow cytometry (reference value: 15%); type: functional
Summary of the method: (§4)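 HL-60 cells preincubated 1 h with PD98059 (10 µM), SP600125 (10 µM) or SB203580 (2 µM), then treated with compound. Hypodiploid (apoptotic) cells quantified by flow cytometry of propidium iodide-stained nuclei. Three independent experiments, each in triplicate.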

[13] = system: PBMC; assay: Induction of MLL gene cleavage in human proliferating PBMCs at 30 uM incubated for 16 hrs by inverse PCR method; type: functional, cell-based
Summary of the method: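 Peripheral blood mononuclear cells exposed to 30 µM compound for 16 h. Genomic DNA digested with Xba I and circularised. Nested inverse PCR (MF1–MR1, then MF2–MR2). Wild-type MLL removed by Pvu II digestion before PCR to reveal rearrangement products.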

[14] = system: HL-60; assay: Cytotoxicity against human HL60 cells after 72 hrs by MTT assay; type: functional, cell-based; details: HL-60, 72 h
Summary of the method: (§5)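 MTT colorimetric assay on HL-60 and HL-60/MX1 cells (RPMI 1640, 10% heat-inactivated FBS), 72 h exposure, absorbance 570 nm. IC50 obtained graphically by curve fitting. Means ± S.E. of three independent experiments, each in triplicate.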

[15] = target: T3, Mitogen-activated protein kinase; ERK1/ERK2 (Homo sapiens) (UniProt P27361+P28482); assay: Induction of ERK1/2 phosphorylation in human HL60 cells after 6 hrs by Western blotting; type: cell-based; details: HL-60; summary of the method: as §2
[16] = system: HL-60; assay: Induction of procaspase-7 processing in human HL60 cells at 30 uM incubated for 24 hrs by immunoblotting method; type: functional, cell-based; summary of the method: as §1
[17] = system: HL-60; assay: Induction of apoptosis in human HL60 cells assessed as hypodiploid cells level at 30 uM incubated for 24 hrs in presence of caspase-9 inhibitor z-LEHD-fmk by flow cytometry; type: functional, cell-based
Summary of the method: (§6)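 HL-60 cells given 30 µM compound for 24 h, alone or with z-VAD-fmk (100 µM), z-DEVD-fmk, z-IETD-fmk or z-LEHD-fmk (each 50 µM). Propidium iodide staining, hypodiploid cells quantified by flow cytometry. Three independent experiments, each in triplicate.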

[18] = system: HL-60; assay: Induction of DNA fragmentation in human HL60 cells at 10 uM incubated for 24 hrs by agarose gel electrophoresis; type: functional, cell-based
Summary of the method: (§7)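 HL-60 cells treated with the indicated concentrations. Genomic DNA extracted, run on agarose gel and visualised under UV after ethidium bromide staining, looking for internucleosomal fragmentation.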

[19] = system: HL-60; assay: Induction of apoptosis in human HL60 cells assessed as incidence of condensed and fragmented chromatin at 30 uM incubated for 24 hrs by fluorescent microscopy; type: functional, cell-based
[20] = target: T3, Mitogen-activated protein kinase; ERK1/ERK2 (Homo sapiens); assay: Induction of ERK1/2 phosphorylation in human HL60 cells after 30 mins in presence of 10 uM MEK1/2 inhibitor PD98059 by Western blotting; type: cell-based; details: HL-60; summary of the method: as §2
[21] = system: HL-60; assay: Cytotoxicity against human HL60 cells assessed as cell viability after 48 hrs at 30 uM by MTT assay; type: functional; details: HL-60, 48 h, read-out: Activity; summary of the method: as §3
[22] = system: HL-60; assay: Induction of procaspase-8 hydrolysis in human HL60 cells at 30 uM incubated for 24 hrs by immunoblotting method; type: functional, cell-based; summary of the method: as §1
[23] = system: HL-60; assay: Cell cycle arrest in human HL60 cells assessed as accumulation at S phase at 10 uM incubated for 24 hrs by flow cytometry (reference value: 16.7 +/- 0.5%); type: functional
[24] = system: HL-60; assay: Induction of apoptosis in human HL60 cells assessed as hypodiploid cells level at 30 uM incubated for 24 hrs in presence of caspase-3 and -7 inhibitor z-DEVD-fmk by flow cytometry; type: functional, cell-based; summary of the method: as §6
[25] = system: HL-60; assay: Induction of p21'Cip1 protein expression in human HL60 cells at 30 uM incubated for 24 hrs by Western blotting method; type: functional, cell-based; summary of the method: as §1
[26] = Cytotoxicity against human HL60/MX1 cells after 72 hrs by MTT assay; type: functional, cell-based; details: HL60/MX1, 72 h; summary of the method: as §5
[27] = system: HL-60; assay: Induction of Bid protein cleavage in human HL60 cells at 30 uM incubated for 24 hrs by Western blotting method; type: functional, cell-based; summary of the method: as §1
[28] = system: HL-60; assay: Cell cycle arrest in human HL60 cells assessed as accumulation at subG1 phase at 10 uM incubated for 24 hrs by flow cytometry (reference value: 2.3 +/- 0.5%); type: functional
[29] = system: HL-60; assay: Cell cycle arrest in human HL60 cells assessed as accumulation at S phase at 30 uM incubated for 24 hrs by flow cytometry (reference value: 16.7 +/- 0.5%); type: functional
[30] = system: HL-60; assay: Induction of apoptosis in human HL60 cells assessed as hypodiploid cells level incubated for 24 hrs in presence of 10 uM JNK/SAPK inhibitor SP600125 by flow cytometry; type: functional, cell-based; summary of the method: as §4
[31] = system: HL-60; assay: Induction of procaspase-9 cleavage in human HL60 cells at 30 uM incubated for 24 hrs by immunoblotting method; type: functional, cell-based; summary of the method: as §1
[32] = target: T3, Mitogen-activated protein kinase; ERK1/ERK2 (Homo sapiens); assay: Induction of ERK1/2 phosphorylation in human HL60 cells after 30 mins by Western blotting; type: cell-based; details: HL-60; summary of the method: as §2
[33] = system: HL-60; assay: Cell cycle arrest in human HL60 cells assessed as accumulation at G1 phase at 30 uM incubated for 24 hrs by flow cytometry (reference value: 48 +/- 1.6%); type: functional
[34] = system: HL-60; assay: Induction of procaspase-6 processing in human HL60 cells at 30 uM incubated for 24 hrs by immunoblotting method; type: functional, cell-based; summary of the method: as §1
[35] = system: HL-60; assay: Induction of DNA fragmentation in human HL60 cells at 30 uM incubated for 24 hrs by agarose gel electrophoresis; type: functional, cell-based; summary of the method: as §7
[36] = system: HL-60; assay: Cell cycle arrest in human HL60 cells assessed as accumulation at G1 phase at 10 uM incubated for 24 hrs by flow cytometry (reference value: 48 +/- 1.6%); type: functional
[37] = system: HL-60; assay: Induction of apoptosis in human HL60 cells assessed as hypodiploid cells level at 30 uM incubated for 24 hrs in presence of caspase-8 inhibitor z-IETD-fmk by flow cytometry; type: functional, cell-based; summary of the method: as §6
[38] = target: T1, MAP kinase p38 (Homo sapiens); assay: Induction of p38MAPK phosphorylation in human HL60 cells after 30 mins by Western blotting; type: cell-based; details: HL-60; summary of the method: as §2
[39] = system: HL-60; assay: Induction of apoptosis in human HL60 cells assessed as changes in nuclear morphology at 30 uM incubated for 24 hrs by fluorescence microscopy (reference value: 4.9 +/- 1.0%)
[40] = target: T2, c-Jun N-terminal kinase, JNK (Homo sapiens); assay: Induction of JNK/SAPK phosphorylation in human HL60 cells after 6 hrs by Western blotting; type: cell-based; details: HL-60; summary of the method: as §2
[41] = system: HL-60; assay: Induction of apoptosis in human HL60 cells assessed as hypodiploid cells level incubated for 24 hrs in presence of 2 uM p38MAPK inhibitor SB203580 by flow cytometry; type: functional, cell-based; summary of the method: as §4
[42] = system: HL-60; assay: Induction of apoptosis in human HL60 cells assessed as hypodiploid cells level at 30 uM incubated for 24 hrs in presence of caspase inhibitor z-VAD-fmk by flow cytometry; type: functional, cell-based; summary of the method: as §6

T3 sequence (P27361 whole entry, looked up): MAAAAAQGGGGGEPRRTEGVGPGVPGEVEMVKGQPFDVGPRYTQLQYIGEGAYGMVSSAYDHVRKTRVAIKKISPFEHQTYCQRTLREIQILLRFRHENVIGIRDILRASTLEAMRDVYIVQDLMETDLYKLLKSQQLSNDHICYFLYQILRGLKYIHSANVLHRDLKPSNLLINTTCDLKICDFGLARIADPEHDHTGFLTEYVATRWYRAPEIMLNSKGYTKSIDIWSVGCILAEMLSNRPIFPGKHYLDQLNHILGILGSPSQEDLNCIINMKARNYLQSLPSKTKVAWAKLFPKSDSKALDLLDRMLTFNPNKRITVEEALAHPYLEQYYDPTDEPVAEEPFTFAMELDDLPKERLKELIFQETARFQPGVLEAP
T3 sequence (P28482 whole entry, looked up): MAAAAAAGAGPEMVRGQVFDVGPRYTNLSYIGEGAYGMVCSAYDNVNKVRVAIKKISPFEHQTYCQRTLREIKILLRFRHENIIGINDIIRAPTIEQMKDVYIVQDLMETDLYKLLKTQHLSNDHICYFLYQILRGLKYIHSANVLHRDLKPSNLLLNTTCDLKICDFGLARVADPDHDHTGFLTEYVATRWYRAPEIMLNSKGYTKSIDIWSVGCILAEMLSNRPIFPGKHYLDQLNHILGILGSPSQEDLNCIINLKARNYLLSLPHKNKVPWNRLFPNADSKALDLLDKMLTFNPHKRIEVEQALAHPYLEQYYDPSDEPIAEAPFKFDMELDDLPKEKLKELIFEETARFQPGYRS

## COC(=O)c1c(C)c(C)cc2c(=O)cc(-c3ccccc3C)oc12
[1]
  Activity: Active
[2]
  Activity: Active
[3]
  Activity: 28.5%
[4]
  Activity: Active
[5]
  Activity: inactive
[6]
  Activity: Active
[7]
  viability at 48 h, 30 µM: 75%
[8]
  Activity: Active
[9]
  Activity: 24.4%
[10]
  Activity: Active
[11]
  Activity: 11.8%
[12]
  Activity: 25%
[13]
  Activity: Active
[14]
  pIC50: 5.00
[15]
  Activity: Active
[16]
  Activity: Active
[17]
  Activity: inactive
[18]
  Activity: Active
[19]
  Activity: Active
[20]
  Activity: inactive
[21]
  viability at 30 µM: 25%
[22]
  Activity: Active
[23]
  Activity: 16.6%
[24]
  Activity: inactive
[25]
  Activity: Active
[26]
  pIC50: 4.72
[27]
  Activity: Active
[28]
  Activity: 5.5%
[29]
  Activity: 7.6%
[30]
  Activity: Active
[31]
  Activity: Active
[32]
  Activity: Active
[33]
  Activity: 48.1%
[34]
  Activity: Active
[35]
  Activity: Active
[36]
  Activity: 53%
[37]
  Activity: inactive
[38]
  Activity: Active
[39]
  Activity: 26.9%
[40]
  Activity: Active
[41]
  Activity: Active
[42]
  Activity: inactive
